In brackets after ≈: the same amount, converted by molar mass.
Experiments:
Type in all cases: functional
[1] = test system: Mycobacterium tuberculosis; test: Antimycobacterial activity against PAS resistant Mycobacterium tuberculosis H37Rv harboring R49W mutant assessed as inhibition of bacterial growth measured after 2 weeks by microbroth dilution method
Outline: (§1)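 Diluted 1000-fold into 96-well plates with 2-fold serial compound dilutions and incubated at 37 °C for 2 weeks. Growth scored by mirror at 1 and 2 weeks. MIC is the lowest concentration completely inhibiting growth; tested in duplicate. DMSO, isoniazid and linezolid served as controls.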

[2] = test system: Mycobacterium tuberculosis; test: Antimycobacterial activity against multidrug resistant Mycobacterium tuberculosis H37Rv assessed as inhibition of bacterial growth measured after 2 weeks by microbroth dilution method; settings: 336 h; outline: as §1
[3] = test system: Mycobacterium tuberculosis; test: Antimycobacterial activity against PAS resistant Mycobacterium tuberculosis H37Rv harboring S150G mutant assessed as inhibition of bacterial growth measured after 2 weeks by microbroth dilution method; outline: as §1
[4] = test system: Mycobacterium tuberculosis; test: Antimycobacterial activity against PAS resistant Mycobacterium tuberculosis H37Rv harboring E153A mutant assessed as inhibition of bacterial growth measured after 2 weeks by microbroth dilution method; outline: as §1
[5] = test system: Mycobacterium tuberculosis; test: Antimycobacterial activity against extensively drug resistant Mycobacterium tuberculosis H37Rv assessed as inhibition of bacterial growth measured after 2 weeks by microbroth dilution method; settings: 336 h; outline: as §1

| Structure (SMILES) | MIC90 [1] | MIC90 [2] [µM] | MIC90 [3] | MIC90 [4] | MIC90 [5] [µM] |
| --- | --- | --- | --- | --- | --- |
| CC(=O)NC[C@H]1CN(c2ccc(N3CCOCC3)c(F)c2)C(=O)O1 [LINEZOLID] | 1.9 µM (≈ 0.641 µg/mL) | 0.8 (≈ 0.27 µg/mL) | 1.9 µM (≈ 0.641 µg/mL) | 1.9 µM (≈ 0.641 µg/mL) | 0.9 (≈ 0.304 µg/mL) |
| NNC(=O)c1ccncc1 [ISONIAZID] | 0.3 µM (≈ 0.0411 µg/mL) | 0.4 (≈ 0.0549 µg/mL) | 0.3 µM (≈ 0.0411 µg/mL) | 0.3 µM (≈ 0.0411 µg/mL) | 6.3 (≈ 0.864 µg/mL) |
| Nc1ccc(C(=O)O)c(O)c1 [AMINOSALICYLIC ACID] | 12.5 µM (≈ 1.91 µg/mL) | 0.2 (≈ 0.0306 µg/mL) | 12.5 µM (≈ 1.91 µg/mL) | 12.5 µM (≈ 1.91 µg/mL) | ≥ 50 |
| Nc1cc(O)c(C(=O)O)cc1F | >=50 uM | 6.3 (≈ 1.08 µg/mL) | >=50 uM | >=50 uM | ≥ 50 |

Reference: ChEMBL document CHEMBL5131498, “Synthesis and biological evaluation of orally active prodrugs and analogs of para-aminosalicylic acid (PAS)” (Eur J Med Chem, 2022)
